Source: ChEMBL document CHEMBL1144451, “Polyamine-vectored iron chelators: the role of charge” (J Med Chem, 2005)

Legend:
L1210 [1] = test: Inhibitory concentration against growth of murine L1210 cells at 48 hours; type: functional, cell-based; conditions: Mus musculus, L1210, 48 h
Method in brief: (§1)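 Proliferation of murine leukemia L1210 cells measured after 48 h or 96 h exposure. IC50 reported as the mean of at least two experiments. Variation from the mean was typically 10–25% for the 96-h values.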

L1210 [2] = test: Ratio of intracellular concentration to that of treatment concentration in L1210 cells; type: functional, Mus musculus
L1210 [3] = test: Inhibitory concentration against growth of murine L1210 cells at 96 hours; type: functional, cell-based; conditions: Mus musculus, L1210, 96 h; method in brief: as §1
[4] = Iron clearing efficiency in urine of rodents following a subcutaneous dosage of 300 umol/kg; type: functional
Method in brief: (§2)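 Bile-duct-cannulated rats given a subcutaneous dose of 300 µmol/kg, equivalent in iron-binding capacity to 450 µmol/kg of the 3:1 ligands. Chelator-induced iron excretion measured in both bile and urine. Bile collected as multiple samples to follow excretion kinetics.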

[5] = Iron clearing efficiency in bile of rodents following a subcutaneous dosage of 300 umol/kg; type: functional; method in brief: as §2
L1210 [6] = test: Intracellular concentration was determined in murine L1210 cells after treatment with 100 uM compound for 48 h; type: functional, cell-based; conditions: Mus musculus
Method in brief: (§3)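 Murine leukemia L1210 cells exposed to the compound, 48 h unless another time is indicated. Intracellular level measured as pmol/10^6 cells. Converted to concentration using about 1 µL volume per 10^6 untreated cells.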

L1210 [7] = test: Ability to compete with [3H]SPD for the polyamine transport apparatus in L1210 cells; type: functional, cell-based, Mus musculus
[8] = Iron clearing efficiency in bile-duct-cannulated rodents following a subcutaneous dosage of 300 umol/kg; type: functional; method in brief: as §2
[9] = Iron clearing efficiency in bile-duct-cannulated rodents following a subcutaneous dosage of 450 umol/kg; type: ADME; conditions: rodentia, in vivo, sc
Method in brief: (§4)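 Bile-duct-cannulated rat model. Drug given sc at 450 µmol/kg, set for equivalent iron-binding capacity. Chelator-promoted iron excretion measured in both bile and urine. Multiple bile samples collected, so the kinetics of iron excretion could be followed.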

[10] = Iron clearing efficiency in bile of rodents following a subcutaneous dosage of 450 umol/kg; type: ADME; conditions: rodentia, in vivo, sc; method in brief: as §4
[11] = Iron clearing efficiency in urine of rodents following a subcutaneous dosage of 450 umol/kg; type: ADME; conditions: rodentia, in vivo, sc; method in brief: as §4
[12] = Iron clearing efficiency in bile-duct-cannulated rodents following a subcutaneous dosage of 450 umol/kg (iron excretion delayed until ~18 hours after administration); type: functional
L1210 [13] = test: Intracellular concentration was determined in murine L1210 cells after treatment with 0.2 uM compound for 48 h; type: functional, cell-based; conditions: Mus musculus; method in brief: as §3
L1210 [14] = test: Intracellular concentration was determined in murine L1210 cells after treatment with 100 uM compound for 48 hrs; type: functional, cell-based; conditions: Mus musculus; method in brief: as §3
L1210 [15] = test: Intracellular concentration was determined in murine L1210 cells after treatment with 30 uM compound for 48 h; type: functional, cell-based; conditions: Mus musculus; method in brief: as §3
L1210 [16] = test: Intracellular concentration was determined in murine L1210 cells after treatment with 100 uM compound for 4 hrs; type: functional, cell-based; conditions: Mus musculus; method in brief: as §3
L1210 [17] = test: Intracellular concentration was determined in murine L1210 cells after treatment with 50 uM compound for 48 h; type: functional, cell-based; conditions: Mus musculus
Method in brief: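 Murine leukemia L1210 cells exposed to compound for 48 h unless otherwise indicated. Intracellular concentration expressed as pmol/10^6 cells; 10^6 untreated cells taken as about 1 µL volume. Mean of at least two or three experiments, variation typically less than 10%.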

Row | SMILES | IC50 (L1210 [1]) [µM] | Ratio (L1210 [2]) | IC50 (L1210 [3]) [µM] | Efficiency [4] [%] | Efficiency [5] [%] | Concentration (pmol/10E6 cells) (L1210 [6]) | Ki (L1210 [7]) [µM] | Efficiency [8] [%] | Efficiency [9] [%] | Efficiency [10] [%] | Efficiency [11] [%] | Efficiency [12] [%] | Concentration (pmol/10E6 cells) (L1210 [13]) | Concentration (pmol/10E6 cells) (L1210 [14]) | Concentration (pmol/10E6 cells) (L1210 [15]) | Concentration (pmol/10E6 cells) (L1210 [16]) | Concentration (pmol/10E6 cells) (L1210 [17])
1 | C[C@]1(C(=O)O)CSC(c2ccc(O)cc2O)=N1 [DEFERITRIN] | 19 | <0.5 | 20 | 7 | 93 | < 50 | > 500 | 1.1 |  |  |  |  |  |  |  |  | 
2 | Cc1c(O)c(=O)ccn1CCCNCCCCNCCCN | 0.2 | 1950 |  |  |  |  | 3.7 |  | 1.8 | 53 | 47 | <0.5 | 390 |  |  |  | 
3 | COC(=O)c1ccc(C(=O)NCCCNCCCCNCCCN)cc1 | > 100 | 4.3 | > 100 |  |  |  | 3.1 |  |  |  |  |  |  | 430 |  |  | 
4 | CCNCCCNCCCCNCCCNCC [BIS(ETHYL)SPERMINE] |  | 13.3 |  |  |  |  |  |  |  |  |  |  |  |  | 400 |  | 
5 | FC(F)(F)CNCCCNCCCCNCCCNCC(F)(F)F |  | <0.2 | > 100 |  |  | < 20 |  |  |  |  |  |  |  |  |  |  | 
6 | C[C@]1(C(=O)O)CSC(c2ccc(OCCCCNCCCNCCCN)cc2O)=N1 | 40 | 0.7 | 40 | 1 | 99 |  | 73 | 9.2 |  |  |  |  |  |  |  | 71 | 
7 | Cc1c(O)c(=O)ccn1C [DEFERIPRONE] | 46 | 0.02 | 55 |  |  |  | > 500 |  | 2.2 | 74 | 26 |  |  |  |  |  | 1
8 | CCOC(=O)[C@@]1(C)CSC(c2ccc(OCCCCNCCCNCCCN)cc2O)=N1 | 1.5 |  | 1.5 | 3 | 97 |  | 5.7 | 13.6 |  |  |  |  |  | 947 |  | 2980 | 
9 | NCCCNCCCCNCCCNC(=O)c1ccc(C(=O)O)cc1 | > 100 | <0.7 | > 100 |  |  | < 70 | 27 |  |  |  |  |  |  |  |  |  | 
